The text below walks through data of ChEMBL document CHEMBL1938318, “Design, synthesis and evaluation of novel molecules with a diphenyl ether nucleus as potential antitubercular agents” (Bioorg Med Chem Lett, 2012).

Converted amounts (≈) assume the structure as drawn.

For data set [1], the system named is Mycobacterium tuberculosis. The data set can be described thus: Antitubercular activity against Mycobacterium tuberculosis H37Rv after 7 to 11 days by microdilution method. It counts as functional. The method, boiled down: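 M. tuberculosis H37Rv grown in Middlebrook 7H9 with OADC, diluted in 7H9-OADC to 10⁴ CFU/mL and added to serial compound dilutions in 96-well microdilution plates. Incubated at 37 °C in humidified incubator, growth scored visually. MIC = lowest concentration with growth similar to 10 CFU inoculum-only well; isoniazid positive control.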
(In general: Dilution methods test growth across graded concentrations, often in twofold steps.)

Data set [2] can be described thus: Growth inhibition of human HepG2 cells at 20 uM after 48 hrs by MTT assay. Type of data set: cell-based. The note with it: read-out: GI. The method, boiled down:
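Cells seeded at 2500/well, cultured 24 h, then exposed to compound at 20 μM for 48 h. MTT (20 μL of 5 mg/ml stock) added for 2.5 h at 37 °C. Supernatant removed, formazan dissolved in DMSO with 15–20 min shaking, absorbance read at 570 nm. Inhibitory rate is the mean of three independent experiments.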
(Formazan colour is commonly taken as a measure of viable cells.)

Regarding `Cc1ccc(NC(=O)Cc2cccc(Oc3ccccc3)c2)nc1`, in data set [1], inhibition of growth (MIC) required 32 µg/mL (≈ 101 µM); the MIC90 (in general, an inhibitory concentration at the 90% level, which refers to growth in some studies and to a panel of isolates in others) amounted to 8 µg/mL (≈ 25.1 µM). In data set [2], the inhibition at 48 h, 20 µM amounted to 12.2%.

As for `O=C(Cc1cccc(Oc2ccccc2)c1)Nc1cccc(Cl)c1`, in data set [1], inhibition of growth (MIC) required 32 µg/mL (≈ 94.7 µM) and the MIC90 was found to be 16 µg/mL (≈ 47.4 µM). The inhibition at 48 h, 20 µM in data set [2] was determined as 7.95%.

As for `O=C(Cc1cccc(Oc2ccccc2)c1)Nc1ccc(Br)cc1`, in data set [1], the lowest concentration to inhibit growth (MIC) was 64 µg/mL (≈ 167 µM) and the MIC90 worked out at 16 µg/mL (≈ 41.9 µM). Further, in data set [2], the inhibition at 48 h, 20 µM amounted to 15.7%.

Turning to `O=C(Cc1cccc(Oc2ccccc2)c1)Nc1ccc(Cl)c(Cl)c1`, the MIC – broadly, the least concentration at which growth counts as inhibited – in data set [1] stood at 4 µg/mL (≈ 10.7 µM). For the same molecule, the inhibition at 48 h, 20 µM in data set [2] was 7%.

For the molecule `O=C(Cc1cccc(Oc2ccccc2)c1)Nc1ccc(F)c(F)c1`, in data set [1], it took 32 µg/mL (≈ 94.3 µM) to inhibit growth (MIC) and the MIC90 was 8 µg/mL (≈ 23.6 µM). The inhibition at 48 h, 20 µM in data set [2] turned out to be 26.7%.

As to `O=C(Cc1cccc(Oc2ccccc2)c1)Nc1ccc(Br)cc1Cl`, in data set [1], the MIC came to 32 µg/mL (≈ 76.8 µM) and the MIC90 worked out at 16 µg/mL (≈ 38.4 µM). Besides, in data set [2], the inhibition at 48 h, 20 µM was 12.8%.

As for `N#Cc1ccccc1NC(=O)Cc1cccc(Oc2ccccc2)c1`, in data set [1], inhibition of growth (MIC) required 32 µg/mL (≈ 97.5 µM). Further, the inhibition at 48 h, 20 µM in data set [2] is 19.1%.

Consider `O=C(Cc1cccc(Oc2ccccc2)c1)Nc1ccc(C(F)(F)F)cc1`, for which, in data set [1], 32 µg/mL (≈ 86.2 µM) was the least that counted as inhibitory (MIC) and the MIC90 stood at 8 µg/mL (≈ 21.5 µM). Further, the inhibition at 48 h, 20 µM in data set [2] is 10.3%.

In data set [1], `O=C(Cc1cccc(Oc2ccccc2)c1)Nc1ccc(OC(F)(F)F)cc1` returned an MIC of 32 µg/mL (≈ 82.6 µM) and an MIC90 of 16 µg/mL (≈ 41.3 µM). Further, the inhibition at 48 h, 20 µM in data set [2] stood at 4.71%.

In the case of `COc1ccc(NC(=O)Cc2cccc(Oc3ccccc3)c2)c(OC)c1`, the MIC in data set [1] was 32 µg/mL (≈ 88.1 µM). Also, the inhibition at 48 h, 20 µM in data set [2] came out at 4.11%.

In data set [1], `O=C(Cc1cccc(Oc2ccccc2)c1)Nc1cccc([N+](=O)[O-])c1` returned an MIC of 32 µg/mL (≈ 91.9 µM) and an MIC90 of 16 µg/mL (≈ 45.9 µM). For the same molecule, the inhibition at 48 h, 20 µM in data set [2] stood at 0.95%.

In data set [1], `O=C(Cc1cccc(Oc2ccccc2)c1)Nc1ccc([N+](=O)[O-])cc1` returned an MIC of 32 µg/mL (≈ 91.9 µM) and an MIC90 of 8 µg/mL (≈ 23 µM). In data set [2], the inhibition at 48 h, 20 µM is 36.4%.

On to `O=C(Cc1cccc(Oc2ccccc2)c1)Nc1cccc2ccccc12`, for which, in data set [1], the lowest concentration to inhibit growth (MIC) was 64 µg/mL (≈ 181 µM) and the MIC90 turned out to be 32 µg/mL (≈ 90.5 µM). Moreover, the inhibition at 48 h, 20 µM in data set [2] worked out at 3.31%.

In data set [1], `O=C(Cc1cccc(Oc2ccccc2)c1)NC(c1ccccc1)c1ccccc1` registered an MIC of 32 µg/mL (≈ 81.3 µM) and an MIC90 of 8 µg/mL (≈ 20.3 µM). In addition, the inhibition at 48 h, 20 µM in data set [2] amounted to 4.84%.

In data set [1], `COc1ccc2nc(NC(=O)Cc3cccc(Oc4ccccc4)c3)sc2c1` returned an MIC of 16 µg/mL (≈ 41 µM) and an MIC90 of 8 µg/mL (≈ 20.5 µM). Moreover, the inhibition at 48 h, 20 µM in data set [2] is 4.29%.

As for `O=C(Cc1cccc(Oc2ccccc2)c1)Nc1nccs1`, in data set [1], the MIC came to 32 µg/mL (≈ 103 µM) and the MIC90 was determined as 16 µg/mL (≈ 51.6 µM). The inhibition at 48 h, 20 µM in data set [2] was found to be 39.9%.

In data set [1], `O=C(Cc1cccc(Oc2ccc(Cl)cc2)c1)Nc1cccc(Cl)c1` registered an MIC of 32 µg/mL (≈ 86 µM) and an MIC90 of 16 µg/mL (≈ 43 µM). Further, the inhibition at 48 h, 20 µM in data set [2] came out at 27.1%.

In data set [1], `O=C(Cc1cccc(Oc2ccc(F)cc2)c1)Nc1cccc(Cl)c1` returned an MIC of 32 µg/mL (≈ 89.9 µM) and an MIC90 of 16 µg/mL (≈ 45 µM). For the same molecule, the inhibition at 48 h, 20 µM in data set [2] worked out at 23.5%.

As to `O=C(Nc1cccc(Cl)c1)c1cccc(Oc2ccccc2)c1`, in data set [1], the lowest concentration to inhibit growth (MIC) was 32 µg/mL (≈ 98.8 µM) and the MIC90 was found to be 16 µg/mL (≈ 49.4 µM). In data set [2], the inhibition at 48 h, 20 µM is 7.07%.

`O=C(CCc1cccc(Oc2ccccc2)c1)Nc1cccc(Cl)c1`: in data set [1], the MIC was determined as 32 µg/mL (≈ 91 µM) and the MIC90 worked out at 16 µg/mL (≈ 45.5 µM). For the same molecule, the inhibition at 48 h, 20 µM in data set [2] amounted to 25.1%.

`O=C(CCCc1cccc(Oc2ccccc2)c1)Nc1cccc(Cl)c1`: in data set [1], inhibition of growth (MIC) required 32 µg/mL (≈ 87.5 µM) and the MIC90 was 16 µg/mL (≈ 43.7 µM).

In the case of `O=C(Nc1cccc(Cl)c1)c1ccc(Oc2ccccc2)cc1`, in data set [1], 32 µg/mL (≈ 98.8 µM) was the least that counted as inhibitory (MIC) and the MIC90 was determined as 16 µg/mL (≈ 49.4 µM). The inhibition at 48 h, 20 µM in data set [2] worked out at 29.2%.

In data set [1], `NNC(=O)c1ccncc1` [ISONIAZID] registered an MIC of 0.0625 µg/mL (≈ 0.456 µM) and an MIC90 of 0.0625 µg/mL (≈ 0.456 µM). The inhibition at 48 h, 20 µM in data set [2] was 3.51%.
